Data on six molecules can be found in ChEMBL document CHEMBL1153631, “On the role of topoisomerase I in mediating the cytotoxicity of 9-aminoacridine-based anticancer agents” (Bioorg Med Chem Lett, 2009).

One may read the pEC50 as −log10 of the EC50, conventionally taken in molar units.

In assay [1] the test system is REH. The assay is described as follows: Cytotoxic activity against human REH cells after 48 hrs by fluorescent resazurin dye assay. It counts as functional, cell-based.
Assay [2] in a line: Cytotoxic activity against human OCL3 cells after 48 hrs by fluorescent resazurin dye assay. It is filed as functional, cell-based. As to conditions: OCL3, 48 h. (Alamar Blue is a resazurin reagent that responds to reducing activity.)
Assay [3] is described as follows: Cytotoxic activity against human SU-8686 cells after 48 hrs by fluorescent resazurin dye assay. It counts as functional, cell-based. As to conditions: SU.86.86, 48 h.
Assay [4] concerns HeLa. The assay is described as follows: Cytotoxicity against human HeLa cells at 10 to 40 uM by coomassie blue assay in presence of topoisomerase 1-directed siRNA.
In assay [5] the target is T1, DNA topoisomerase 1 (Homo sapiens) (UniProt P11387).
T1 sequence (whole entry): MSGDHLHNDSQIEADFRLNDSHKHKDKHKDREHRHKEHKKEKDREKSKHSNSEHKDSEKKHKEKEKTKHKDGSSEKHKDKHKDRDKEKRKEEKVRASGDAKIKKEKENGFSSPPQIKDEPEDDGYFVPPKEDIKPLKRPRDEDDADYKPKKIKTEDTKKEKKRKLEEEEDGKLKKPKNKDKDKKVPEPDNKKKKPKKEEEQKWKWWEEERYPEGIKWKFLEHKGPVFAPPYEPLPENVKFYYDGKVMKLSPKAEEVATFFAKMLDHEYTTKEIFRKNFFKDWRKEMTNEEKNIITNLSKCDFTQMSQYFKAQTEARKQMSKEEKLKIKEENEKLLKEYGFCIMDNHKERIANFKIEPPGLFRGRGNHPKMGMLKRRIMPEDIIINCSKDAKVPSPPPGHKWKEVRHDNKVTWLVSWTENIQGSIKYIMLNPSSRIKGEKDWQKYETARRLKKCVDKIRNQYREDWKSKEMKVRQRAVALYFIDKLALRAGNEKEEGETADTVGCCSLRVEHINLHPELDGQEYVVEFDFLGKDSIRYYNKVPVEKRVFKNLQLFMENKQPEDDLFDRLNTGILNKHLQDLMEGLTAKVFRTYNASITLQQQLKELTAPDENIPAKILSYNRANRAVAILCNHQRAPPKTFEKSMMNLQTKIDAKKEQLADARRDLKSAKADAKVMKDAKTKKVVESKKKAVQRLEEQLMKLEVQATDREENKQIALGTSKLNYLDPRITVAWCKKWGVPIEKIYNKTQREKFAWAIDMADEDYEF
The assay is described as follows: Induction of covalent topoisomerase 1-DNA adduct stabilization in human MIA PaCa cells at 100 uM after 1 hr by ICE assay. It counts as cell-based. The essentials:
(§1)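 MiaPACA cells exposed to 20 or 100 μM agent for 1 h at 37 °C (vehicle 0.1% DMSO), then lysed with sarkosyl for the ICE bioassay. CsCl-purified DNA-positive gradient fractions were immunoblotted for topoisomerase I. Four independent experiments.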

For assay [6], the target named is T1, DNA topoisomerase 1 (Homo sapiens). The experiment in a line: Inhibition of human topoisomerase 1-mediated relaxation of supercoiled plasmid O6#7 DNA at 100 uM after 30 mins by gel electrophoresis. An outline of the steps:
(§2)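 Supercoiled plasmid incubated with 2 units topoisomerase I and test agent at 8 μM or at a final 50 or 100 μM. A no-enzyme lane was included. Supercoiled and relaxed DNA bands were resolved on a gel. Four experiments.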

For assay [7], the system named is NCI-H460. The experiment in a line: Cytotoxic activity against human H460 cells after 48 hrs by fluorescent resazurin dye assay. It counts as functional, cell-based. As to conditions: NCI-H460, 48 h.
Assay [8] deals with MCF7. The assay is described as follows: Cytotoxic activity against human MCF7 cells after 48 hrs by fluorescent resazurin dye assay. Particulars: MCF7, 48 h. It is filed as functional, cell-based.
Assay [9] concerns HCT-116. The experiment in a line: Cytotoxic activity against human HCT116 cells after 48 hrs by fluorescent resazurin dye assay. It counts as functional, cell-based. Particulars: HCT-116, 48 h.
Assay [10] can be described thus: Cytotoxic activity against mouse Hepa-1c1c7 cells after 48 hrs by fluorescent resazurin dye assay. It counts as functional, cell-based. Particulars: Hepa-1c1c7, 48 h.
Assay [11] addresses T1, DNA topoisomerase 1 (Homo sapiens). The experiment in a line: Induction of covalent human topoisomerase 1-plasmid O6#7 DNA adduct stabilization assessed as appearance of nicked plasmid at 100 uM by agarose gel electrophoresis. The essentials:
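Supercoiled plasmid aliquots incubated 30 min at 37 °C with nuclear extract containing 50 units topoisomerase I and test agent at 1.6 μM or 100 μM; the DNA products were then examined.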

For assay [12], the system named is SK-MEL. The assay is described as follows: Cytotoxic activity against human SK-MEL cells after 48 hrs by fluorescent resazurin dye assay. It is filed as functional, cell-based.
For assay [13], the system named is DU-145. The assay is described as follows: Cytotoxic activity against human DU145 cells after 48 hrs by fluorescent resazurin dye assay. It counts as functional, cell-based. As to conditions: DU-145, 48 h.
The target in assay [14] is T1, DNA topoisomerase 1 (Homo sapiens). The assay is described as follows: Inhibition of human topoisomerase 1-mediated relaxation of supercoiled plasmid O6#7 DNA at 8 uM after 30 mins by gel electrophoresis. An outline of the steps:
as §2

The target is the same in assay [15]. The assay is described as follows: Induction of covalent topoisomerase 1-DNA adduct stabilization in human MIA PaCa cells at 20 uM after 1 hr by ICE assay. It is filed as cell-based. Particulars: 100 uM, in the assay text read “100 uM” for “20 uM”. The essentials:
as §1

pEC50: −log10 of the molar value. Calls of active or inactive are those of the source. The rule behind the calls is not given here.

For `CN1CCN(C(=O)c2ccc3c(NC4CCN(Cc5ccccc5)CC4)c4ccccc4nc3c2)CC1`, the pEC50 in assay [1] was 4.68; in assay [2] it was 4.69; in assay [3], 4.67; in assay [7], 4.41; in [8] it was 4.59; in [9] it was 4.53. For the same molecule, the pEC50 was 4.57 in assay [10], 4.84 in [12] and 4.49 in assay [13]. Further, the outcome in [4], in assay [5] and in assay [11] was Active. Moreover, the result in assay [6] was inactive.

For `CC[C@@]1(O)C(=O)OCc2c1cc1n(c2=O)Cc2cc3ccccc3nc2-1`, the outcome in [4] was inactive.

For `COc1ccc2c(c1)-c1nn(CCCN(C)C)c3ccc([N+](=O)[O-])c(c13)N2`, the outcome in assay [14] was Active.

For `CN1CCN(C(=O)c2ccc3c(NCCc4c[nH]c5ccccc45)c4ccccc4nc3c2)CC1`, the pEC50 in assay [1] was 5.39; in assay [2] it was 4.82; in [3], 4.79; in assay [7] it was 4.50; in [8], 4.72; in assay [9] it was 4.56. Further, the pEC50 in assay [10] is 4.61; in [12], 5.28; in assay [13] it was 4.78. Further, the outcome in assay [6] was inactive.

Turning to `CN1CCN(C(=O)c2cccc3c(NCCc4c[nH]c5ccccc45)c4ccccc4nc23)CC1`, the pEC50 in assay [1] was 4.71; in [2] it was 4.40; in [3] it was 5.17; in assay [7], 4.80; in assay [8], 4.43; in assay [9] it was 4.54. Also, the pEC50 in [10] was 4.25; in [12], 4.78; in assay [13], 4.43. For the same molecule, the outcome in [15] was Active. Moreover, the outcome in assay [6] was inactive.

`CCN(CC)C(=O)c1ccc2c(NCCc3c[nH]c4ccccc34)c3ccccc3nc2c1`: the pEC50 in assay [1] is 4.81; in [2], 4.74; in assay [3] it was 4.79; in [7] it was 4.73; in assay [8], 4.87; in assay [9], 4.95. The pEC50 in assay [10] was 4.95; in assay [12] it was 4.80; in [13] it was 4.92. Moreover, in assay [15], the outcome was Active. Moreover, in assay [6], the outcome was inactive.
